Jurkat NFkB inh – inhibitors of induced NF-kB luciferase reporter, primary screen, TCR NF-kB activation inhibitor project, cell-based, luminescence, uHTS | inhibition, % at 4 µM | Jurkat, PMA/ionomycin-induced NF-kB luciferase reporter | 0.53% of 330,000 active; in the data active means inhibition above about 50%
NR2E3 ag-1 – NR2E3 agonists in two-hybrid cells, primary screen, cell-based, luminescence, CHO-S, Gal4-NCOR/VP16-NR2E3; Photoreceptor-specific nuclear receptor (Homo sapiens), Q9Y5X4; luciferase; inhibition of corepressor binding, % at 3.98 µM; 0.35% of 360,000 active; AID 602229, 2012;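 active means inhibition above the mean of all tested compounds plus 3 SD, cut at about 70% in these data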;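 further: 0% = DMSO with NR2E3 transfected cells and 100% = cells lacking NR2E3 construct; higher means lower luciferase signal from less NR2E3 corepressor binding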
Target sequence (Q9Y5X4 whole entry, looked up, the tested form may be a part): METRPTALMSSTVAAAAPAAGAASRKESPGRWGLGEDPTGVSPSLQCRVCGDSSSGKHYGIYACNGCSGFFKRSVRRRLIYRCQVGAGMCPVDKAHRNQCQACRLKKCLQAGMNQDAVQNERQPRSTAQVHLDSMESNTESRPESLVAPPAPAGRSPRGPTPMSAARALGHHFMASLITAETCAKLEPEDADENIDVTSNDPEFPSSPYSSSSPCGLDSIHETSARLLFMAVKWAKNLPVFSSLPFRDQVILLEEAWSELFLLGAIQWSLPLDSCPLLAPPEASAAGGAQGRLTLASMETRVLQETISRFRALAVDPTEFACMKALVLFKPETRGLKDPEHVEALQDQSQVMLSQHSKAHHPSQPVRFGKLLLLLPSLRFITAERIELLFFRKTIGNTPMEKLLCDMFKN
NR2E3 ag-2 – inhibitors of NR2E3-RetCOR corepressor binding, primary screen, NR2E3 agonist project, biochemical, TR-FRET, GST-NR2E3, biotin-RetCOR | 1536-well | inhibition of corepressor binding, % at 4.78 µM | 0.12% of 320,000 active;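 active means percent inhibition above the cutoff of mean plus 3 SD of all tested compounds, set per screening campaign, cut at about 20% in these data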;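 further: 0% = DMSO wells and 100% = biotin wells as full block of FRET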
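Material: NR2E3–RetCOR corepressor complex | Quantity: 1.35 nM GST-tagged NR2E3 final | Schedule: 5 h at 4 °C | Replication: Singlicate compound wells | Reagent: RetCOR corepressor, biotinylated, 7 nM | Controls: Biotin wells as high control, 0.6% DMSO wells as low control | Signal: TR-FRET, Eu(K)-anti-GST donor, streptavidin-D2 acceptor, ex 340, em 617/671 nm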
miR-122 sensor – miR-122 Renilla sensor signal increase in Huh7, primary screen, miR-122 inhibitor project, cell-based, single point, plate reader; Huh7 miR-122 Renilla luciferase sensor, 48 h; neutral wells = 0, positive control = 100; activation (reporter increase), % at 12.5 µM; 0.3% of 340,000 active; AID 602342, 2012;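 active means mean replicate activation score at least 90 and every replicate individually at or above 90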;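 further: higher luciferase means less miR-122 activity so hits act as miR-122 inhibitors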
FGF22 binding – binders of human FGF22 protein, primary screen, FGF22 synaptogenesis inhibitor project, biophysical, thermal shift, single point | 1.5% of 340,000 active | Fibroblast growth factor 22 (Homo sapiens), Q9HCT0 | activity (Tm shift, normalised), % at 9.99 µM | recombinant FGF22 thermal shift, SYPRO orange fluorescence; percent of sucrose octasulfate shift, DMSO zero | AID 651658, 2012;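 active means mean Tm shift, scaled 0 neutral to 100 positive control, at about 1.3% or above, every replicate too, limit read from the data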
697 NFkB inh – inhibitors of PMA/ionomycin-induced NF-kB reporter, 697 cells, primary screen, B-cell NF-kB inhibitor project, cell-based, luminescence, uHTS; 697 B-cell NF-kB luciferase reporter, 16 h; 0.33% of 330,000 active; AID 435022, 2010; inhibition, % at 4 µM; in the data active means inhibition above about 35%
NR2E3 ag conf – NR2E3 agonist confirmation in cells, cell-based, luminescence, CHO-S two-hybrid; shares compounds with NR2E3 ag-1; CHO-S mammalian two-hybrid NR2E3-NCOR, luciferase luminescence; inhibition, % at 3.98 µM; 51% of 2,300 active;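 active means average inhibition above a cutoff equal to the mean inhibition of all tested compounds plus one SD, cut at about 70% in these data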;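 further: 0% = DMSO in NR2E3 cells and 100% = DMSO in cells lacking NR2E3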
GAL4-VP16 luc – GAL4-VP16 reporter modulators, confirmation, counter-screen for NR2E3 agonist project, cell-based, luminescence, CHO-S, high throughput. inhibition, % at 3.98 µM. 29% of 2,300 active. CHO-S GAL4-VP16 luciferase reporter. shares compounds with NR2E3 ag-1;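 active means mean inhibition above a cutoff equal to the average over all tested compounds plus one standard deviation, cut at about 70% in these data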;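 further: luciferase from a UAS reporter driven by GAL4-VP16 transactivation; 0% = DMSO with VP16-transfected cells and 100% = DMSO with cells lacking VP16; higher means less reporter light so more repression of VP16 activity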
* marks the source's active call; other numbers are inactive results; . = not tested or not shown; [ ] = remark or other dose. Sampled rows, rich in hits. Any-hit rate of the full collection: about 2.2%.

SMILES	Jurkat NFkB inh	NR2E3 ag-1	NR2E3 ag-2	miR-122 sensor	FGF22 binding	697 NFkB inh	NR2E3 ag conf	GAL4-VP16 luc
CCCCCOc1ccc(Br)cc1CSC(=N)N	.	61	.	.	44*	.	90*	59
C[C@@H]1CCCCO[C@H](CN(C)Cc2ccc(C(F)(F)F)cc2)[C@H](C)CN([C@H](C)CO)C(=O)c2cc(NC(=O)c3ccncc3)ccc2O1	.	.	.	-9[16.7 µM]	1	.	.	.
CC(NC(=O)Nc1nnc(C(F)(F)F)s1)(C(F)(F)F)C(F)(F)F	11	106*	-3	-15	.	-90	100*	94*
O=S(=O)(c1ccc(Cl)cc1)N1CCN(c2ncnc3sccc23)CC1	12	95*	.	-5	0	-30	94*	72*
O=S(=O)(Nc1ccc2c(c1)OCCO2)c1cccc2nsnc12	17	52	5	22	.	-23	-2	-7
CO[C@H](CN(C)S(=O)(=O)c1ccc(Cl)cc1)[C@H](C)CN([C@H](C)CO)S(=O)(=O)c1cccc(Cl)c1	.	.	.	.	0	.	.	.
Cc1ccc2c(CN3CCCCC3)cc(=O)oc2c1C	-30	-35	0	-4	0	8	.	.
COc1ccc(-c2nnn(Cc3ccccc3F)n2)cc1	-104	-98	5	10	.	-144	.	.
O=C(Nc1ccc(Cc2ccncc2)cc1)c1ccc(S(=O)(=O)N2CCOCC2)cc1	31	53	-1	2	.	-32	58	57
CC(C)(C)C(=O)Nc1cc2nn(-c3ccccc3)nc2cc1Cl	.	92*	.	-2	.	.	75*	55
Cc1nc(C)c(C(=O)NNS(=O)(=O)c2ccc3ccccc3c2)s1	8	48	-1	.	0	-7	82*	76*
CN1C(=O)c2cc(NC(=O)C3CCCCC3)ccc2OC[C@@H]2O[C@H](CC(=O)NCCc3ccncc3)CC[C@H]21	.	.	.	0[16.7 µM]	0	.	.	.
Cc1cc(N2CCN(C/C=C/c3ccccc3)CC2)n2ncnc2n1	29	49	3	.	.	-26	34	51
O=C(CNCC(=O)Nc1ccc(F)c(F)c1F)Nc1ccc(F)c(F)c1F	-16	-28	-3	-11	0	-3	.	.
Cc1cccc(S(=O)(=O)N2CC[C@@H]3[C@H](CO)Nc4ccc(C#Cc5cccnc5)cc4[C@@H]32)c1	.	.	.	3[16.7 µM]	0	.	.	.
COc1ccc(CN(C)C[C@@H]2OCCCC[C@H](C)Oc3ccc(NC(=O)Nc4c(C)noc4C)cc3C(=O)N([C@H](C)CO)C[C@H]2C)cc1	.	.	.	8[16.7 µM]	1	.	.	.
CCOC(=O)Nc1ccc2c(c1)C(=NNC(=S)NC)c1ccccc1-2	.	86*	.	.	0	.	-18	-21
CCN(CC(=O)Nc1ccc(NC(C)=O)cc1)C(=O)C1(c2ccc(Cl)cc2)CCC1	.	48	.	-22	0	.	39	-4
Nc1nc(-c2ccccc2)nn1C(=O)Cc1ccccc1	-4	82*	3	1	.	-1	1	-3
CC1C(=O)N(Cc2cn(CC3CCCCC3)nn2)CCS(=O)(=O)N1Cc1ccc(-c2ccc(Cl)cc2)cc1 (centres undefined)	.	59	.	-5	.	.	32	34
CN1C(=O)c2cc(NS(=O)(=O)c3ccccc3Cl)ccc2OC[C@H]2O[C@H](CC(=O)O)CC[C@H]21	.	.	.	6[16.7 µM]	0	.	.	.
